SR-BI DiI-HDL act – activators of SR-BI mediated HDL lipid uptake. CHO ldlA[mSR-BI] cells, DiI-HDL uptake fluorescence, 3 h; 100 = double the neutral-control signal. activation, % at 12.5 µM. 320,000 compounds, 0.096% hits;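 active = mean replicate activation of at least 60% and every replicate at or above 60%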;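 also: 0% = median plate neutral-control signal and 100% = twice that signal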
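System: LDL receptor-deficient CHO ldlA cells overexpressing murine SR-BI | Timing: 3 h uptake period with compound, 37 °C | Medium: HEPES-buffered (25 mM, pH 7.4) F12 plus 0.5% BSA | Dosing: Single-point compound dose | Signal: Bottom-read fluorescence, 550/595 nm | Read-out: Retained DiI signal reflecting DiI-HDL uptake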
SR-BI DiI inh – inhibitors of mouse SR-BI mediated HDL lipid uptake. Q61009. ldlA[mSR-BI] CHO cells, DiI-HDL uptake fluorescence, 3 h. inhibition, % at 12.5 µM. 320,000 compounds, 0.96% hits;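 active = mean replicate inhibition of at least 70% and a set share of replicates each scoring 70 or more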;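 also: 0% = median of neutral control wells and 100% = median of positive control wells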
Target sequence (Q61009 whole entry, looked up): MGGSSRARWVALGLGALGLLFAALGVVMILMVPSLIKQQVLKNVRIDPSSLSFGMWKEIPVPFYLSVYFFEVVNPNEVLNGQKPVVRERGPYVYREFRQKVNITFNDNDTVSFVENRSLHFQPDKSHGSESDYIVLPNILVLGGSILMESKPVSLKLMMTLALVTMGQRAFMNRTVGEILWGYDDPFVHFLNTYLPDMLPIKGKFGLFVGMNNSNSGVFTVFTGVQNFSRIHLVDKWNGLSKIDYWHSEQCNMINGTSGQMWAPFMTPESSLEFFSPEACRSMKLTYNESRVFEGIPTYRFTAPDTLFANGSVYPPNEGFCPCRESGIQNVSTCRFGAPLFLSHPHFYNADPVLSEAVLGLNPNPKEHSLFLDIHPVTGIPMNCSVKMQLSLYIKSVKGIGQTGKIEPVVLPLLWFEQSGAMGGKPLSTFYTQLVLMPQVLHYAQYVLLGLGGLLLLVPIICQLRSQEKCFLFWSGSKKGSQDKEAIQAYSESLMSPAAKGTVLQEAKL
Yeast superoxide – lowers age-related superoxide in aged yeast cells; S. cerevisiae aged cells, superoxide DHE fluorescence; stronger effect = lower value; AID 2690; 330,000 compounds, 0.18% hits; superoxide response (% of plate mean), % at 10 µM;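 active = superoxide response under a set limit, about three screen SD below normal, cut at about 65% in these data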;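 also: yeast aged for seven days with compound at 30 °C before DHE staining; 100% = average MFI of all compound-treated wells on the plate with controls excluded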
SMARCA2 activ – SMARCA2 function activation, primary screen. MG213 cells, MMTV-luciferase reporter, dexamethasone, overnight. activation, % at 9.1 µM. 370,000 compounds, 1% hits; in the data active = activation above about 7.8%;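 also: 0% = vehicle wells and 100% = reference activator wells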
Hep lipid drop – modulators of hepatic lipid droplet formation; AML12 mouse hepatocytes, oleate lipid droplets, BODIPY imaging; inhibition, % at 6.5 µM; 240,000 compounds, 0.4% hits; AID 1656;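 active = lipid droplet intensity inhibited by at least 50%, with more than 500 cells counted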
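material = mouse AML12 hepatocyte cell line, fixed after treatment | also added = 100 µM oleic acid challenge | doses = compound at 6.5 µM only | schedule = overnight exposure | technique = Image-based BODIPY and DAPI two-channel analysis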
AHR activator – activators of human aryl hydrocarbon receptor; 320,000 compounds, 2.5% hits; activation, % at 5 µM; P35869; AID 2796; AHR-responsive luciferase reporter cells, luminescence; in the data active = activation above about 47%;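 also: 0% = vehicle wells and 100% = reference agonist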
SMARCA2 conf – SMARCA2 activation, confirmation screen. shares compounds with SMARCA2 activ. MG213 cells, MMTV-luciferase with dexamethasone, luminescence, overnight; MG213 cells expressing E1A, Rb sequestered; DMSO wells 0%, reference activator 100%. activation, % at 9.1 µM. 3,500 compounds, 30% hits;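 active = activation above its plate's cutoff, the mean activation of tested wells plus 3 SD, cut at about 7.9% in these data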
VP16 Luc act – activates GAL4-VP16 luciferase, flagging SMARCA2 activator hits; AID 686939; HEK293 GAL4-VP16 pG5luc reporter, luciferase luminescence; scaled: DMSO wells 0%, SAHA wells 100%; activation, % at 9.1 µM; 3,500 compounds, 41% hits; shares compounds with SMARCA2 activ;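 active = activation above the solvent-only control well mean plus 3 SD, averaged across control plates, cut at about 5.2% in these data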
Active calls of the source: *; nt = no result shown. The list is not random: actives were taken first. Their share in the collection is about 4.3%.

SMILES	SR-BI DiI-HDL act	SR-BI DiI inh	Yeast superoxide	SMARCA2 activ	Hep lipid drop	AHR activator	SMARCA2 conf	VP16 Luc act
CCOc1ccc(OCc2ccc(C(=O)NN)o2)cc1	-19	19	89	2	6	22	nt	nt
CCOC(=O)/C(C#N)=C/c1c(N2CCN(c3ccccc3)CC2)nc2ccccn2c1=O	-6	6	98	9.9*	-5	16	7	4
S=C1SCN(Cc2cccnc2)CN1Cc1cccnc1	15	-15	108	12*	-32	1	-8	0
COc1ccccc1-c1nc(=S)c(C(C)=O)c(C)[nH]1	nt	nt	121	12*	5	54*	-1	2
O=C(CCn1nnc2ccccc21)N1CCN(Cc2ccc3c(c2)OCO3)CC1	nt	nt	nt	-6	nt	nt	nt	nt
CC(=O)c1c(C)[nH]c(C(=O)Nc2ccc(S(=O)(=O)N(C)C)cc2)c1C	2	-2	93	-4	-1	6	nt	nt
Cc1ccc(S(=O)(=O)N2CCC(C(=O)NCc3ccccc3CN3CCCC3)CC2)cc1	-18	18	101	1	nt	-1	nt	nt
O=C(Cn1cc(SCc2cccc(Cl)c2)c2ccccc21)N1CCOCC1	-6	6	98	18*	26	14	3	5.4*
O=C(NC(=S)Nc1ccccc1C(=O)O)c1cncc(Br)c1	17	-17	99	1	-9	2	nt	nt
CN1Cc2nnn(CC3CCCCC3)c2-c2ccccc2S1(=O)=O	nt	nt	nt	8.2*	nt	nt	2	0
CCC(=O)Nc1cccc(NC(=O)c2cc3ccccc3o2)c1	7	-7	80	8.9*	nt	5	3	9.8*
O=C(Cc1ccc(NC(=O)C2CCCN(C(=O)c3ccccc3)C2)cc1)Nc1cccc(C(=O)N2CCCC2)c1 (stereo unspecified)	nt	nt	nt	-3	nt	nt	nt	nt
CCOC(=O)C1=NN(C(=O)c2ccccc2)C(O)(c2ccc(C)cc2)C1 (stereo unspecified)	-7	7	88	0	3	-1	nt	nt
CNc1nnc(-c2cc3ccccc3oc2=O)s1	2	-2	102	8.3*	nt	-3	13*	14*
CCOc1ccc(NC(=O)CSc2nccn2Cc2ccco2)cc1	20	-20	90	11*	-7	4	1	5
Cc1cccc(NC(=O)COc2ccc3c(c2)CCC3)n1	16	-16	nt	9.7*	nt	nt	6	5.5*
O=C(NCc1ccco1)C1CCCN(S(=O)(=O)c2cccs2)C1 (stereo unspecified)	nt	nt	nt	0	nt	nt	nt	nt
CCN(Cc1cn(Cc2ccc(C)cc2)nn1)S(=O)(=O)c1ccccc1Br	nt	nt	nt	-1	nt	nt	nt	nt
O=C1NCCN1CCN1CCC(c2cn(-c3ccc(F)cc3)c3ccc(Cl)cc23)CC1	nt	nt	nt	-5	nt	nt	nt	nt
O=C(CSc1nc2ccccc2[nH]1)NN=Cc1ccccc1C(=O)O	nt	nt	nt	-2	nt	nt	nt	nt
CC(c1c[nH]c2ccccc12)c1cn(C)c2ccccc12 (stereo unspecified)	nt	nt	nt	-4	nt	nt	nt	nt
Cc1cc(C(=O)NCCC2=CCCCC2)c(C)o1	-2	2	104	11*	-6	6	20*	12*
CC(=O)N1CCn2c3c(c4cc(C)ccc42)CCCC31 (stereo unspecified)	-8	25	93	8.7*	1	35	-4	0
Cc1nn(CC(=O)NCCCN2CCN(Cc3ccccc3)CC2)c(=O)c2cc(-c3ccccc3)nn12	15	-15	93	8.5*	0	-1	-1	2
COc1ccc2c(c1)c1nc3n(c(=O)c1n2CC(=O)Nc1ccccc1)CCCS3	3	-3	115	11*	-1	1	1	0
SMILES	SR-BI DiI-HDL act	SR-BI DiI inh	Yeast superoxide	SMARCA2 activ	Hep lipid drop	AHR activator	SMARCA2 conf	VP16 Luc act
CCOc1ccc(Nc2nc(NCc3ccco3)nc(N)c2[N+](=O)[O-])cc1	-32	32	124	-2	2	8	nt	nt
CCCc1nc2c(c(=O)c3ccccc3n2C)c(=O)n1-c1ccc(F)cc1	4	-4	93	-3	1	11	nt	nt
CCC(C)N(Cc1ccc(OC)cc1OC)S(=O)(=O)c1cc(Br)ccc1Br (stereo unspecified)	nt	nt	nt	-3	nt	nt	nt	nt
COc1ccc2oc3cc(NCCN(C)C)ccc3c(=O)c2c1	nt	nt	nt	21*	nt	nt	38*	13*
O=C(Nc1ccc2c(c1)CCC2)Nc1ccccc1Cl	-22	22	103	5	4	1	nt	nt
COc1cccc(-c2nn3c(-c4ccccn4)nnc3s2)c1	3	-3	102	8.7*	nt	-2	3	1
CCN(CC)CCOc1ccc2c(c1)C(=NO)c1cc(OCCN(CC)CC)ccc1-2	23	-23	92	23*	nt	1	76*	0
CCN(CC)CCNC(=O)c1cc2c(=O)n(C)c3ccccc3c2s1	-14	14	92	14*	-4	29	14*	2

Screening data as filed in PubChem BioAssay.
